Screens: PubChem, several laboratories
CAL PDZ FP-1 = human CAL PDZ-peptide interaction inhibition; 330,000 tested, 0.02% active; purified CAL PDZ, TMR-peptide fluorescence polarization, 1 h; inhibition, % at 20 µM;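 active = highest replicate inhibition of at least 40%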;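 also: plate controls were DMSO neutral control wells for no effect and unlabeled competitor peptide control wells for full effect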
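Material: tagged CAL PDZ domain; buffer or medium: 25 mM sodium phosphate pH 7.4, 150 mM NaCl, TCEP, IgG, Thesit; compound dosing: single point, 20 µM; schedule: 1 h incubation at room temperature before polarization reading; measured by: FP readout, S and P plane fluorescence; read-out basis: percent inhibition from loss of millipolarization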
PKA-R2B activ = PKA-R2B complex activation; P22694+P31323; activation, % at 11.4 µM; PKA-R2B holoenzyme dissociation, Cy5-IP20 fluorescence polarization; R2B truncated from residue 108, S112A mutant; 0% DMSO only, 100% 113 µM cGMP; AID 504700; 340,000 tested, 0.079% active;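 active = activation above a cutoff set at the mean over all compounds plus 3 SD, cut at about 18% in these data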;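 also: higher means more holoenzyme dissociation and a rise in polarization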
Target sequence (P31323 whole entry, looked up, other chains not shown, the tested form may be a part): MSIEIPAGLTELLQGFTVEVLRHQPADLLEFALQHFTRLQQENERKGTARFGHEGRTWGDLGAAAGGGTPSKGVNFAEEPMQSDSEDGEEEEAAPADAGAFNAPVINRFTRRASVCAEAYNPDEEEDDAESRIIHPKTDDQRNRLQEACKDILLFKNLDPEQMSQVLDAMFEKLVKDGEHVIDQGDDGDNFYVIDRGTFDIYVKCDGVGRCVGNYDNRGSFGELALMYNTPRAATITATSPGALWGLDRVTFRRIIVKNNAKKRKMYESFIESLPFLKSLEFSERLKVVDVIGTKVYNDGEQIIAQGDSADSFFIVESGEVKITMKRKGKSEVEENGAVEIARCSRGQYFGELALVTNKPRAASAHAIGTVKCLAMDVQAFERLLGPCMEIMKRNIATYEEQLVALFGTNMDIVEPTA
dFosB act-1 = mouse delta FosB homodimer activation; P13346; purified delta FosB, TAMRA-CDK5 oligo fluorescence polarization; percent of positive-control signal above neutral wells; activation, % at 25 µM; 340,000 tested, 0.99% active;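 active = mean activation above about 17%, with every replicate also reaching it, limit read from the data, passing the limit was not always enough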
PKA-R1A activ = PKA-R1A complex activation; P00514+P68181; PKA-R1A dissociation, Cy5-IP20 fluorescence polarization; scaled: DMSO 0%, 113 µM cGMP 100%; activation, % at 11.4 µM; 340,000 tested, 0.083% active;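 active = percent activation above the mean of all tested compounds plus 3 SD, cut at about 19% in these data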;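 also: higher means more PKAc released from R1A so a rise in polarization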
NTR1 agonist = agonists of human neurotensin receptor NTR1; P30989; NTR1-U2OS beta-arrestin-GFP spot imaging, agonist mode; activation, % at 20 µM; 330,000 tested, 0.17% active;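 active = activation at or above 40% of the spot to cytoplasm intensity ratio, with at least 20 cells analyzed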;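 also: 0% = DMSO without peptide and 100% = 100 nM NTR1 peptide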
CAL PDZ FP-2 = blocks peptide binding to the human CAL PDZ domain. purified CAL PDZ, TMR-peptide fluorescence polarization, 1 h. inhibition, % at 24.9 µM. 300,000 tested, 0.92% active. AID 602252;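 active = mean inhibition of at least 30% with at least half of replicates also reaching 30%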;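 also: 0% = DMSO neutral control and 100% = excess unlabeled competitor peptide PRC23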
dFosB act-2 = enhances mouse delta FosB homodimer binding to DNA; shares compounds with dFosB act-1; purified delta FosB, TAMRA-CDK5 oligo fluorescence polarization; normalised: neutral wells 0, positive control 100; activation, % at 24.9 µM; 2,400 tested, under 10 active; AID 588690;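 active = highest replicate activation at or above 34% and every replicate reaching that threshold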;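 also: higher polarization means more probe DNA bound by delta FosB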
An asterisk follows results filed as active; ? = inconclusive; . = no result given. A selection: hits, their analogues and other compounds. The true share with any hit is near 2%.

SMILES | CAL PDZ FP-1 | PKA-R2B activ | dFosB act-1 | PKA-R1A activ | NTR1 agonist | CAL PDZ FP-2 | dFosB act-2
O=C(O)c1ccc(OCCCCCCOC2CCCCO2)cc1 (centres undefined) | -1 | 0 | 10 | -4 | 1 | -3 | .
NC(=O)c1nn(-c2ccccc2)nc1NC(=O)Cn1nnc(-c2ccccc2)n1 | 0 | -6 | 22* | -2 | 1 | -1 | 4
CC(C)Cc1nnc(NC(=O)CCC(=O)N2CCOCC2)s1 | 0 | -9 | 5 | -6 | 1 | 0 | .
CC(C)C[C@H]1CNC(=S)N1CC1CCCN1C[C@H](CC(C)C)N1C[C@H](Cc2ccc(O)cc2)N(CC2CCCCCC2)C1=S (some centres undefined) | 2 | 2 | 23* | 10 | . | 2 | 4
O=C(N/N=C/c1cccc2nccnc12)c1ccccc1O | -4 | -12 | 23* | 5 | -1 | . | -4
Cc1nc(NC(=O)CSc2ccc(-c3nc4ccccc4[nH]3)cn2)sc1C | -1 | 6 | 47* | -8 | 20 | 0 | 2
Cc1ccccc1OCc1nc(-c2ccc(NC(=O)c3ccc4c(c3)OCO4)cc2)no1 | 0 | -7 | 19* | -21 | 5 | -3 | 0
CN(CCN1CCOCC1)C(=O)C1CCC(=O)N(Cc2ccc(Cl)cc2)C1 (centres undefined) | . | 8 | . | 9 | . | . | .
COc1ccc(-n2cc(C(=O)c3cc(Cl)ccc3O)cc(C#N)c2=O)cc1 | -1 | -7 | -5 | -3 | 0 | -3 | .
O=C(COc1ccc(Br)cc1)Nc1ccccc1C(=O)NC1CC1 | -2 | -7 | 29* | -8 | 2 | -5 | 5
C/C=C/C(O)c1ccc2ccccc2c1 (centres undefined) | . | . | . | . | 1 | . | .
Cc1ccc(NC(=O)c2ncc(Cl)c(Cl)c2Cl)cc1C | 0 | 12 | 26* | 5 | 2 | -3 | 0
S=C1Nc2ccccc2Sc2ccc(Cl)cc21 | 0 | 3 | 34* | 5 | 3 | . | 3
Nc1c(C(=O)CSc2nnc(Cc3ccccc3)o2)c(=O)[nH]c(=O)n1C1CC1 | -1 | 8 | 1 | 0 | -2 | 8 | .
CCc1ccc(N(CC)C(=O)c2cn(C)c(=O)c3ccccc23)cc1 | 1 | 3 | -7 | 0 | -1 | -4 | .
CC(=O)Nc1ccc(S(=O)(=O)NCCC(=O)NCc2ccncc2)cc1 | -2 | 4 | -6 | -5 | 0 | 0 | .
CCc1nnc(NC(=O)c2ccc(-c3cccc(C(F)(F)F)c3)o2)s1 | -2 | -4 | 19* | 2 | 3 | 0 | 3
CC(=O)Nc1ccc(S(=O)(=O)N2CCN(C(=O)c3ncoc3-c3ccccc3C)CC2)cc1 | -1 | 16 | -6 | 14 | -1 | 13 | .
CCCc1cc(=O)n2nc(N3CCC(C(=O)NCc4ccco4)CC3)sc2n1 | -1 | -1 | -9 | -15 | -1 | 0 | .
CCc1nnc(NC(=O)Nc2ccc(Cl)cc2)s1 | -2 | 0 | 0 | -10 | 0 | -4 | .
Cc1ccc2sc(N(CCN(C)C)C(=O)c3ccc4ccccc4c3)nc2c1C | -2 | 4 | 39* | 4 | 5 | -1 | 2
CCOc1ccc2c(C)nc(NC3=NC(C)(C)C=C(C)N3)nc2c1 | . | -4 | 26* | 5 | 11 | -5 | ?
CC(=O)Nc1ccc(S(=O)(=O)NCC2CCC(C(=O)NCCC3=CCCCC3)CC2)cc1 (centres undefined) | -1 | -4 | 63* | -3 | -1 | -2 | 5
Cc1ccc(-c2cc(C(=O)NCc3ccc4c(c3)OCO4)no2)cc1 | 0 | -12 | 4 | -17 | 0 | 7 | .
COc1ccc(Cc2nc3c4c(ncn3n2)Oc2c(ccc3ccccc23)C4c2ccc(OC)c(OC)c2)cc1 (centres undefined) | -3 | 6 | 32* | 5 | 3 | -4 | 4
SMILES | CAL PDZ FP-1 | PKA-R2B activ | dFosB act-1 | PKA-R1A activ | NTR1 agonist | CAL PDZ FP-2 | dFosB act-2
Cc1cccc(C(=O)NN(C)c2nc(-c3ccccc3)nnc2C(F)(F)F)c1 | 0 | -1 | 9 | -7 | -3 | 0 | .
CCCCCc1cc(=O)oc2c(C(CCN3CCCC(C)C3)c3ccc4c(c3)OCO4)c(OC)cc(OC)c12 (centres undefined) | -1 | -14 | 32* | 11 | 35 | 0 | 1
CCOC(=O)c1c(C)[nH]c2cc(Br)c(OC)cc12 | -2 | 5 | 18* | -18 | 2 | . | 5
COc1ccc(C(=O)NC(=S)N2CCNC(=O)C2)cc1Br | -2 | 4 | 0 | -3 | 1 | -1 | .
COc1cc2c3nnc(-c4ccc(F)cc4)c-3cn(Cc3cccc(C)c3)c2cc1OC | -1 | -3 | 41* | -9 | 124* | 2 | -2
O=C(NCc1csc2ccc(Cl)cc12)Nc1cccc2ccccc12 | 0 | -8 | 44* | -16 | 1 | -4 | 2
O=c1[nH]c2cc3c(cc2cc1C(c1nnnn1Cc1ccccc1)N1CCN2CCCC2C1)OCCO3 (centres undefined) | -3 | 6 | 22* | -3 | 0 | -1 | -12
CC(=O)c1ccccc1C(=O)N(C)C1CCCN(Cc2ccccc2F)C1 (centres undefined) | 0 | -6 | -5 | -18 | 0 | . | .
CC(=O)c1cccc(NC(=O)Cn2c(=O)oc3cc(S(=O)(=O)N4CCCC4)ccc32)c1 | -2 | -14 | 33* | -1 | 0 | -1 | 0
Cc1ccc(C2=NOC3(CC(=O)N(c4ccc(C)cc4)C3=O)C2)cc1 (centres undefined) | 0 | 7 | 29* | 0 | -1 | 4 | 5
CCOC(=O)N1CCC(N2C(=O)c3ccc(C(=O)NCCOC)cc3C2=O)CC1 | -1 | -4 | 1 | -1 | 0 | 0 | .
CC(C)(C)c1cc(C(=O)N/N=C/c2cc3c(cc2Br)OCO3)n[nH]1 | -2 | -6 | 27* | -2 | 2 | -1 | 4
